Data published in ChEMBL document CHEMBL5108039, “Piperazine tethered bergenin heterocyclic hybrids: design, synthesis, anticancer activity, and molecular docking studies” (RSC Med Chem, 2022).

Tests used:
HCT-15 = assay: Cytotoxicity against human HCT-15 cells assessed as cell growth inhibition; assay type: functional, cell-based
Procedure, shortened: (§1)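 Compounds were dissolved in sterile DMSO as 10 mg ml−1 stocks and tested for in vitro growth inhibition of human cancer cell lines. Doxorubicin was the standard drug and DMSO (0.01%) the vehicle control. IC50 values are reported as means.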

CAL-27 [1] = assay: Cytotoxicity against human CAL-27 cells assessed as cell growth inhibition; assay type: functional, cell-based; procedure, shortened: as §1
SCC-9 [2] = assay: Cytotoxicity against human SCC-9 cells assessed as cell growth inhibition; assay type: functional, cell-based; procedure, shortened: as §1
A549 = assay: Cytotoxicity against human A549 cells assessed as cell growth inhibition; assay type: functional, cell-based
Procedure, shortened: (§2)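 Compounds were dissolved in sterile DMSO as 10 mg ml−1 stocks and tested in vitro for cytotoxicity in a cell-line panel, with DMSO (0.01%) as vehicle control and doxorubicin as standard. Mean IC50 values were reported, and the normal lung epithelial cells were tested up to 100 μM.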

MCF7 = assay: Cytotoxicity against human MCF7 cells assessed as cell growth inhibition; assay type: functional, cell-based; procedure, shortened: as §1
[3] = Cytotoxicity against human BEAS-2B cells assessed as cell growth inhibition; assay type: toxicity, cell-based; procedure, shortened: as §2
CAL-27 [4] = assay: Cell cycle arrest in human CAL-27 cells assessed as accumulation at G0/G1 phase at 10 uM incubated for 24 hrs by flow cytometry (reference value: 77.6 %); assay type: functional
CAL-27 [5] = assay: Cell cycle arrest in human CAL-27 cells assessed as accumulation at G0/G1 phase at 34 uM incubated for 24 hrs by flow cytometry (reference value: 77.6 %); assay type: functional
CAL-27 [6] = assay: Cell cycle arrest in human CAL-27 cells assessed as accumulation at S phase at 10 uM incubated for 24 hrs by flow cytometry (reference value: 3.6 %); assay type: functional
CAL-27 [7] = assay: Cell cycle arrest in human CAL-27 cells assessed as accumulation at S phase at 34 uM incubated for 24 hrs by flow cytometry (reference value: 3.6 %); assay type: functional
CAL-27 [8] = assay: Cell cycle arrest in human CAL-27 cells assessed as accumulation at G2/M phase at 10 uM incubated for 24 hrs by flow cytometry (reference value: 11.9 %); assay type: functional
CAL-27 [9] = assay: Cell cycle arrest in human CAL-27 cells assessed as accumulation at G2/M phase at 34 uM incubated for 24 hrs by flow cytometry (reference value: 11.9 %); assay type: functional
SCC-9 [10] = assay: Cell cycle arrest in human SCC-9 cells assessed as accumulation at G0/G1 phase at 17 uM incubated for 24 hrs by flow cytometry (reference value: 70.8 %); assay type: functional
SCC-9 [11] = assay: Cell cycle arrest in human SCC-9 cells assessed as accumulation at G0/G1 phase at 34 uM incubated for 24 hrs by flow cytometry (reference value: 70.8 %); assay type: functional
SCC-9 [12] = assay: Cell cycle arrest in human SCC-9 cells assessed as accumulation at S phase at 17 uM incubated for 24 hrs by flow cytometry (reference value: 14.4 %); assay type: functional
SCC-9 [13] = assay: Cell cycle arrest in human SCC-9 cells assessed as accumulation at S phase at 34 uM incubated for 24 hrs by flow cytometry (reference value: 14.4 %); assay type: functional
SCC-9 [14] = assay: Cell cycle arrest in human SCC-9 cells assessed as accumulation at G2/M phase at 17 uM incubated for 24 hrs by flow cytometry (reference value: 14.2 %); assay type: functional
SCC-9 [15] = assay: Cell cycle arrest in human SCC-9 cells assessed as accumulation at G2/M phase at 34 uM incubated for 24 hrs by flow cytometry (reference value: 14.2 %); assay type: functional
CAL-27 [16] = assay: Induction of apoptosis in human CAL-27 cells assessed as live cells at 10 uM incubated for 24 hrs by Annexin V-FITC/PI staining based flow cytometric analysis (reference value: 99.8 %); assay type: functional
Procedure, shortened: (§3)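 CAL27 cells were treated with vehicle, doxorubicin or test compounds at 10–63 μM, and apoptosis was assessed by annexin V–FITC/PI staining with flow cytometry. Cells were scored as live, early apoptotic, late apoptotic or necrotic. The vehicle was DMSO (0.01%).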

CAL-27 [17] = assay: Induction of apoptosis in human CAL-27 cells assessed as early apoptotic cells at 10 uM incubated for 24 hrs by Annexin V-FITC/PI staining based flow cytometric analysis (reference value: 0.1 %); assay type: functional; procedure, shortened: as §3
CAL-27 [18] = assay: Induction of apoptosis in human CAL-27 cells assessed as late apoptotic cells at 10 uM incubated for 24 hrs by Annexin V-FITC/PI staining based flow cytometric analysis (reference value: 0.1 %); assay type: functional; procedure, shortened: as §3
CAL-27 [19] = assay: Induction of apoptosis in human CAL-27 cells assessed as necrotic cells at 10 uM incubated for 24 hrs by Annexin V-FITC/PI staining based flow cytometric analysis (reference value: 0.0 %); assay type: functional; procedure, shortened: as §3
CAL-27 [20] = assay: Induction of apoptosis in human CAL-27 cells assessed as live cells at 34 uM incubated for 24 hrs by Annexin V-FITC/PI staining based flow cytometric analysis (reference value: 99.8 %); assay type: functional; procedure, shortened: as §3
CAL-27 [21] = assay: Induction of apoptosis in human CAL-27 cells assessed as early apoptotic cells at 34 uM incubated for 24 hrs by Annexin V-FITC/PI staining based flow cytometric analysis (reference value: 0.1 %); assay type: functional; procedure, shortened: as §3
CAL-27 [22] = assay: Induction of apoptosis in human CAL-27 cells assessed as late apoptotic cells at 34 uM incubated for 24 hrs by Annexin V-FITC/PI staining based flow cytometric analysis (reference value: 0.1 %); assay type: functional; procedure, shortened: as §3
CAL-27 [23] = assay: Induction of apoptosis in human CAL-27 cells assessed as necrotic cells at 34 uM incubated for 24 hrs by Annexin V-FITC/PI staining based flow cytometric analysis (reference value: 0.0 %); assay type: functional
SCC-9 [24] = assay: Induction of apoptosis in human SCC-9 cells assessed as live cells at 17 uM incubated for 24 hrs by Annexin V-FITC/PI staining based flow cytometric analysis (reference value: 95.7 %); assay type: functional
SCC-9 [25] = assay: Induction of apoptosis in human SCC-9 cells assessed as early apoptotic cells at 17 uM incubated for 24 hrs by Annexin V-FITC/PI staining based flow cytometric analysis (reference value: 2.8 %); assay type: functional
SCC-9 [26] = assay: Induction of apoptosis in human SCC-9 cells assessed as late apoptotic cells at 17 uM incubated for 24 hrs by Annexin V-FITC/PI staining based flow cytometric analysis (reference value: 1.4 %); assay type: functional
SCC-9 [27] = assay: Induction of apoptosis in human SCC-9 cells assessed as necrotic cells at 17 uM incubated for 24 hrs by Annexin V-FITC/PI staining based flow cytometric analysis (reference value: 0.1 %); assay type: functional
SCC-9 [28] = assay: Induction of apoptosis in human SCC-9 cells assessed as live cells at 34 uM incubated for 24 hrs by Annexin V-FITC/PI staining based flow cytometric analysis (reference value: 95.7 %); assay type: functional
SCC-9 [29] = assay: Induction of apoptosis in human SCC-9 cells assessed as early apoptotic cells at 34 uM incubated for 24 hrs by Annexin V-FITC/PI staining based flow cytometric analysis (reference value: 2.8 %); assay type: functional
SCC-9 [30] = assay: Induction of apoptosis in human SCC-9 cells assessed as late apoptotic cells at 34 uM incubated for 24 hrs by Annexin V-FITC/PI staining based flow cytometric analysis (reference value: 1.4 %); assay type: functional
SCC-9 [31] = assay: Induction of apoptosis in human SCC-9 cells assessed as necrotic cells at 34 uM incubated for 24 hrs by Annexin V-FITC/PI staining based flow cytometric analysis (reference value: 0.1 %); assay type: functional

## COc1c(O)c(CN2CCN(CC(=O)Nc3nc(-c4ccccc4)cs3)CC2)c2c(c1O)C1O[C@H](CO)[C@@H](O)[C@H](O)C1OC2=O (some centres undefined)
HCT-15
  IC50: 69.7 µM
CAL-27 [1]
  IC50: 20.7 µM
SCC-9 [2]
  IC50: 34.4 µM
A549
  IC50: > 100 µM
MCF7
  IC50: > 100 µM
[3]
  IC50: > 100 µM
CAL-27 [4]
  Activity: 87.4%
CAL-27 [5]
  Activity: 85.6%
CAL-27 [6]
  Activity: 2.9%
CAL-27 [7]
  Activity: 4.1%
CAL-27 [8]
  Activity: 10.6%
CAL-27 [9]
  Activity: 10.8%
SCC-9 [10]
  Activity: 71%
SCC-9 [11]
  Activity: 73.6%
SCC-9 [12]
  Activity: 16.5%
SCC-9 [13]
  Activity: 12.6%
SCC-9 [14]
  Activity: 11.8%
SCC-9 [15]
  Activity: 10.3%
CAL-27 [16]
  Activity: 94.5%
CAL-27 [17]
  Activity: 1.2%
CAL-27 [18]
  Activity: 2.2%
CAL-27 [19]
  Activity: 2%
CAL-27 [20]
  Activity: 88.7%
CAL-27 [21]
  Activity: 2.2%
CAL-27 [22]
  Activity: 4.8%
CAL-27 [23]
  Activity: 4.3%
SCC-9 [24]
  Activity: 28%
SCC-9 [25]
  Activity: 28.8%
SCC-9 [26]
  Activity: 42%
SCC-9 [27]
  Activity: 1.3%
SCC-9 [28]
  Activity: 20.2%
SCC-9 [29]
  Activity: 32.4%
SCC-9 [30]
  Activity: 45.6%
SCC-9 [31]
  Activity: 1.8%
